An excerpt weighted towards active compounds, which were near 2.3% of everything screened.
MT1-MMP act inh: blockers of MT1-MMP proenzyme processing, primary screen, HT1080 RFP-PRO-GFP cells, GFP/RFP fluorescence | actives 0.061% (n = 360,000) | GFP/RFP ratio fluorescence, overnight; percent of plate control window, DMSO zero | GFP/RFP ratio change, % at 20 µM | Matrix metalloproteinase-14 (Homo sapiens), P50281;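 active = GFP/RFP ratio change of at least 30% with cell ATP level not reduced by more than half and red fluorescence within 50% of control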
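Material: RFP-PRO-GFP reporter HT1080 cells. Dosing: single-point 20 µM compound, 1% DMSO. Controls: DMSO and RFP-L50D-GFP cell wells. Timing: cells overnight before dosing, compound overnight, 37 °C, 5% CO2. Measure: GFP/RFP fluorescence ratio.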
MPTP inh: mitochondrial permeability transition pore inhibitors, primary screen, biochemical, isolated mouse mitochondria, absorbance; AID 602449, 2012; Ca2+ swelling absorbance, 30 min; actives 1.4% (n = 360,000); inhibition, % at 10 µM;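 active = inhibition of 50% or more, scaled per plate between neutral and stimulator controls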;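 also: 0% = DMSO wells given calcium and 100% = 1 mM EGTA wells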
ATG4B inh: ATG4B protease inhibitors, primary screen, biochemical, fluorescence, uHTS; Cysteine protease ATG4B (Homo sapiens), Q9Y4P1; ATG4B cleavage of LC3-PLA2, NBD-HPC fluorescence, 1 h; actives 0.51% (n = 340,000); inhibition, % at 8.33 µM; in the data active = inhibition above about 40%
Target sequence (Q9Y4P1 whole entry, looked up): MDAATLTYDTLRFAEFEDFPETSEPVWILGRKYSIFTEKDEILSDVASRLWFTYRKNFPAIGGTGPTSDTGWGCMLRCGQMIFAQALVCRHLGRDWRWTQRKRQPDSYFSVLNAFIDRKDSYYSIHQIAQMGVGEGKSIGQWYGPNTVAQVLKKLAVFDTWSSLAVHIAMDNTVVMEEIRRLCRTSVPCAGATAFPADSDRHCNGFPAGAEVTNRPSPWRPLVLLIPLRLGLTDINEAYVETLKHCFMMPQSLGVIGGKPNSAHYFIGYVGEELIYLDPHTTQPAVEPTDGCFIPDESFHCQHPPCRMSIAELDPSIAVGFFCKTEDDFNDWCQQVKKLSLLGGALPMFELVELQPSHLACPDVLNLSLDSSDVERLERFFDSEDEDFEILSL
SKN-1 inh: suppressors of acrylamide-induced Pgst-4::GFP reporter in worms, primary screen, SKN-1 inhibitor project, whole organism, uHTS, GFP/RFP fluorescence ratio, strain VP596; C. elegans VP596 Pgst-4::GFP/RFP ratio, 24 h; inhibition, % at 21.8 µM; actives 0.49% (n = 360,000); AID 624304, 2012;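 active = interference check ratio from 0.5 to 1.5 plus GFP to RFP signal ratio inhibition reaching or exceeding a fixed threshold, cut at about 30% in these data, passing the limit was not always enough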
Starred values were filed as active, the others as inactive; nt = not tested or not shown.

SMILES	MT1-MMP act inh	MPTP inh	ATG4B inh	SKN-1 inh
CC(=O)Nc1cccc(OCC(=O)NS(=O)(=O)c2ccc(Cl)cc2)c1	-2.2	1.0	1.2	35.4*
CN1CCc2c(sc3c2C(=O)NC(c2ccccn2)N3)C1 (stereo not drawn)	-3.9	-1.7	-1.4	54.6
Cc1ccc2c([N+](=O)[O-])c(C)ccc2n1	-8.7	-0.3	-14.0	35.4*
CCc1nc2ccc(C(=O)N(C)Cc3ccccc3)cn2c1N(CC)Cc1cccc(Br)c1	-4.8	-1.6	nt	10.0
Fc1ccc(N2CCN(c3cnc4ccccc4n3)CC2)cc1	-0.1	-0.7	-6.4	63.0*
COc1ccc(OC)c(COC(=O)c2cccc(S(=O)(=O)N3CCCCC3)c2)c1	4.1	-0.5	-33.9	1.0
COc1ccc2c(c1)-c1c(sn(-c3ccccc3)c1=S)C(C)(C)N2	-3.0	1.5	0.2	3.5
COc1ccc(-n2sc3c(c2=S)-c2cc(OC)ccc2NC3(C)C)cc1	1.8	4.0	-9.4	40.5*
O=[N+]([O-])c1ccccc1S(=O)(=O)n1nnc2ccccc21	1.4	-0.3	-5.9	6.8
CCCN1c2cccc3cccc(c23)S1(=O)=O	-5.2	0.7	-6.3	-0.9
COc1ccc([N+](=O)[O-])cc1N(CC(O)CN(CC(C)C)CC(C)C)S(=O)(=O)c1ccccc1 (stereo not drawn)	-7.9	1.7	2.2	2.9
C=CCN1C(=O)C(=O)N(Cc2nc3ccccc3s2)C1=O	0.2	-1.3	-2.2	47.9*
O=c1c2ccccc2oc2ccc(Oc3ccccc3)cc12	4.6	1.0	12.0	41.3*
O=C(Nc1ccc(-c2nc3ncccc3o2)cc1)c1ccc(Br)o1	-16.5	-0.2	-14.1	38.3*
Cc1c(C(=O)NCc2ccccc2C(F)(F)F)sc(=O)n1Cc1ccccc1C#N	2.7	-0.2	nt	4.3
CCOC(=O)CSc1ccc(C(=O)Nc2ccc(OC)cc2)cn1	-2.2	-1.5	-11.2	-0.7
CCN(CC)C(=O)CC(c1cc(OC)c(OC)c(OC)c1)c1c(OC)cc(OC)c2c(-c3ccccc3)cc(=O)oc12 (stereo not drawn)	4.5	-0.7	-9.0	-16.8
CC1CN(c2nc3ccccn3c(=O)c2/C=C(\C#N)S(=O)(=O)c2ccccc2)CC(C)O1 (stereo not drawn)	2.7	-2.1	-7.8	1.7
O=c1c2cc3c(cc2[nH]c(=S)n1Cc1ccco1)OCO3	-1.7	2.5	20.7	40.4*
CCN(C(=O)COC(=O)CCn1c(C)csc1=O)c1c(N)n(Cc2ccccc2)c(=O)[nH]c1=O	-1.6	-0.2	-2.6	8.0
Cc1cc2ccccc2n1CCNC(=O)Cc1ccccc1	43.0	-0.1	-12.6	42.5
COc1ccc(NC(=S)N2CCN(S(=O)(=O)c3ccc(F)cc3)CC2)cc1	1.6	-0.2	-1.0	3.3
O=C(Nc1ccc(SC(F)F)cc1)c1ccccc1F	4.8	0.8	10.5	41.0*
Cn1nc(C(F)(F)F)c(-c2cccc(C(F)(F)F)c2)c1NC(=O)CSCC(=O)O	2.0	1.7	-5.3	-3.2
COc1c(C(=O)Nc2nccs2)ccc2ccccc12	0.6	0.6	-11.1	55.2*
SMILES	MT1-MMP act inh	MPTP inh	ATG4B inh	SKN-1 inh
CC(=O)OCc1c(F)c(F)c(-n2nc(C)cc2C)c(F)c1F	3.6	-0.5	6.3	5.8
C/C(=N\OCc1ccc(C#N)cc1)c1cc2ccccc2o1	5.1	2.1	21.7	54.2*
O=C(Nc1ccon1)c1ccccc1Cl	3.1	0.3	-8.8	5.3
CCN(c1ccccc1)S(=O)(=O)c1cccc(C(=O)Nc2ccc(C)cn2)c1	1.6	-2.0	-2.1	48.2*
CSc1ccc(Cl)c(C(=O)NCc2ccco2)c1	3.6	49.8	-5.9	41.5*
COC(=O)CSc1nnc(SCc2ccc(OC)cc2)s1	2.4	-1.6	2.8	39.3*
CN(C(=O)COC(=O)C1c2ccccc2Oc2ccccc21)C1CCS(=O)(=O)C1 (stereo not drawn)	3.8	-4.2	-6.6	48.0*
CC(=O)Nc1cccc(-c2ccnc3c2CC(C)(C(=O)Nc2ccc(C(C)C)cc2)O3)c1 (stereo not drawn)	5.5	0.2	nt	-3.6
Cc1ccccc1CN1CCN(Cc2ccc3cccc(F)c3n2)CC1CCO (stereo not drawn)	-2.6	-2.7	-4.2	8.2
COc1cc(CCC(=O)OCC(=O)Nc2ccc(Br)cc2F)cc(OC)c1OC	4.6	-0.1	-3.5	-5.4
O=Cc1ccc(Sc2nnc(-c3ccccc3)o2)c([N+](=O)[O-])c1	6.5	10.6	48.6*	-9.9
O=C(NCc1ccccc1)Nc1cc(Cl)ccc1Cl	-4.5	28.2	16.7	-1.3
CC(C)Sc1cc(N2CCOCC2)nc(-c2ccc(Cl)cc2)n1	-7.1	6.7	8.6	-15.4
CCOc1ccc(S(=O)(=O)N2CCOCC2)cc1NC(=O)CCOc1ccc(C(C)(C)C)cc1	2.3	0.6	-14.6	-3.2
Clc1ccc2oc(-c3cccnc3)nc2c1	-4.4	0.2	-16.4	49.6*
COc1cc2ccccc2cc1C(=O)Nc1cc(C)ccn1	-1.6	1.5	-21.8	14.6
COc1ccccc1C1CN(c2ccc(F)cc2F)N=C1c1cccs1 (stereo not drawn)	-8.5	3.9	7.4	44.2*
O=C(C1CCCCC1)N1CCN(S(=O)(=O)c2ccc(Cl)cc2)CC1	-0.7	2.1	0.8	36.9*
COc1cccc(C(=O)NCC(=O)N2CCC3(CC2)NCCc2[nH]cnc23)c1	1.9	-1.5	-9.6	36.4*
Cc1cc([N+](=O)[O-])ccc1NCc1ccccc1	-1.3	3.7	-2.9	36.9*
COc1cc2ccccc2cc1C(=O)Nc1nccs1	-5.1	0.1	-4.2	57.6*
O=C(Nc1ccccc1)c1ccc(NCCc2ccccc2)c([N+](=O)[O-])c1	-26.4	12.9	-3.5	-11.7
O=C(Nc1ccc(NC(=O)c2ccco2)c(Cl)c1)c1ccccc1	-4.9	0.5	-9.0	4.8
Cc1ccc(N)c([N+](=O)[O-])c1	-1.9	-0.6	2.5	6.9
Cc1ccccc1-n1c(SCC(=O)O)nc2sc3c(c2c1=O)CCCC3	3.1	1.2	1.2	35.6*
SMILES	MT1-MMP act inh	MPTP inh	ATG4B inh	SKN-1 inh
O=C(NN=Cc1ccccc1C(=O)O)c1cccc(S(=O)(=O)Nc2cccc(C(F)(F)F)c2)c1	-2.0	-0.1	-7.9	-9.8
Clc1ccc(N2CCN(c3cnc4ccccc4n3)CC2)cc1	1.2	-5.8	3.8	33.0
CCCC(=O)N1CCN(c2ccc(NC(=O)c3cc4ccccc4o3)cc2Cl)CC1	-20.8	1.1	-13.3	24.3
O=C(Nc1nc(-c2ccc(S(=O)(=O)N3CCCC3)cc2)cs1)c1cccs1	-10.7	-3.1	-10.2	37.6*
Cc1ccc(NC(=O)NC2CCCc3ccccc32)cc1 (stereo not drawn)	-2.3	-1.1	7.2	4.2
O=C(NNC(=O)c1ccccc1-n1cccc1)c1ccc(Cl)cc1	6.0	-2.0	2.7	37.0*

Screening data: PubChem, Sanford-Burnham Center for Chemical Genomics
